Data published in ChEMBL document CHEMBL1126032, “Nonpeptide renin inhibitors employing a novel 3-aza(or oxa)-2,4-dialkyl glutaric acid moiety as a P2/P3 amide bond replacement” (J Med Chem, 1992).

Columns and labels:
[1] = Bioavailability in monkey (dose 10 mg/kg i.d. or 0.3 mg/kg i.v.); type: ADME, organism-based; settings: primates, in vivo, iv
Method in brief: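 Male cynomolgus monkeys (3–5 kg), salt-depleted, fasted overnight, pentobarbital-anesthetized (15 mg/kg bolus, then 0.10 mg kg⁻¹ min⁻¹ infusion). Compound given as HCl salt solution, either iv via a leg vein or id by catheter into the proximal duodenum after laparotomy; one dose per monkey. Serial plasma levels were measured by HPLC or bioassay, and AUC was fitted to a biexponential decay. Bioavailability = dose-corrected AUC(id)/AUC(iv) × 100.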

[2] = molecular target: T1, Renin (Homo sapiens, UniProt P00797); test: In vitro potency against purified renin at a pH of 6.0.
T1 sequence (P00797 whole entry): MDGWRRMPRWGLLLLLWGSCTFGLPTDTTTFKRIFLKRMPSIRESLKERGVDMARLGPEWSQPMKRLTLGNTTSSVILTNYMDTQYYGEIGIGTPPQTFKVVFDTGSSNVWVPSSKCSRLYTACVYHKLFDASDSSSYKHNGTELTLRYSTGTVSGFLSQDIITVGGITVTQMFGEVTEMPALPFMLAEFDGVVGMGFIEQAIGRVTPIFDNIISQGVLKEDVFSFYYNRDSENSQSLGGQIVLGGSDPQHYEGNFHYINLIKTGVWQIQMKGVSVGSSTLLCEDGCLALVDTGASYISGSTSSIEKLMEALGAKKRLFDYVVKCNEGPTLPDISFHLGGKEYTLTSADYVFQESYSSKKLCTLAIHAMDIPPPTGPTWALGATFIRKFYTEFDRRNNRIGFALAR
Method in brief: (§1)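 Human renin, either purified enzyme or renin in plasma, was assayed at the stated pH. Inhibition was reported as IC50 in nM.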

[3] = molecular target: T1, Renin; test: In vitro potency against plasma renin at a pH of 7.4; type: cell-free; method in brief: as §1
[4] = molecular target: T1, Renin; test: In vitro potency against plasma renin at a pH of 6.0; type: cell-free; method in brief: as §1
[5] = molecular target: T1, Renin; test: In vitro potency against purified renin at a pH of 7.4; method in brief: as §1

Compound	IC50 [2]	IC50 [3]	other results
CCCCNC(=O)[C@@H](C[C@H](O)[C@H](CC1CCCCC1)NC(=O)[C@H](CCCC)N[C@@H](Cc1ccccc1)C(=O)N1CCC(OCOC)CC1)C(C)C	0.0009 µM	0.0087 µM	bioavailability [1]: 7.1%
CCCC[C@H](O[C@@H](Cc1ccccc1)C(=O)N1CCC(OCSC)CC1)C(=O)N[C@@H](CC1CCCCC1)[C@@H](O)[C@@H](O)CC(C)C	0.13 µM		
CCC[C@H](O[C@@H](Cc1ccccc1)C(=O)N1CCC(OCOC)CC1)C(=O)N[C@@H](CC1CCCCC1)[C@@H](O)[C@@H](O)CC(C)C	0.0014 µM	0.031 µM	IC50 [4]: 0.0033 µM; IC50 [5]: 0.0055 µM
CCCC[C@H](O[C@@H](Cc1ccccc1)C(=O)N1CCC(SCOC)CC1)C(=O)N[C@@H](CC1CCCCC1)[C@@H](O)[C@@H](O)CC(C)C	0.0018 µM	0.12 µM	
CC(C)C[C@@H](N[C@@H](Cc1ccccc1)C(=O)OC(C)(C)C)C(=O)N[C@@H](CC1CCCCC1)[C@@H](O)[C@@H](O)CC(C)C	2.7 µM		
CCCCNC(=O)[C@@H](C[C@H](O)[C@H](CC1CCCCC1)NC(=O)[C@H](CCCC)O[C@@H](Cc1ccccc1)C(=O)N1CCC(OCOC)CC1)C(C)C	0.0012 µM	0.0082 µM	
CCCCC1CCN(C(=O)[C@H](Cc2ccccc2)O[C@@H](CCCC)C(=O)N[C@@H](CC2CCCCC2)[C@@H](O)[C@@H](O)CC(C)C)CC1	1.1 µM		
CCCC[C@H](O[C@@H](Cc1ccccc1)C(=O)N1CCC(O)CC1)C(=O)N[C@@H](CC1CCCCC1)[C@@H](O)[C@@H](O)CC(C)C	0.13 µM		
CCCC[C@H](N[C@@H](Cc1ccccc1)C(=O)N1CCC(OCCOC)CC1)C(=O)N[C@@H](CC1CCCCC1)[C@@H](O)[C@@H](O)CC(C)C	0.031 µM	1.8 µM	
CCCC[C@H](O[C@@H](Cc1ccccc1)C(=O)N1CCOCC1)C(=O)N[C@@H](CC1CCCCC1)[C@@H](O)[C@@H](O)CC(C)C	0.015 µM	1 µM	
CCNC(=O)[C@H](Cc1ccccc1)O[C@@H](C)C(=O)N[C@@H](CC1CCCCC1)[C@@H](O)[C@@H](O)CC(C)C	0.13 µM		
CCCC[C@H](N[C@@H](Cc1ccccc1)C(=O)N1CCOCC1)C(=O)N[C@@H](CC1CCCCC1)[C@@H](O)[C@@H](O)CC(C)C	0.013 µM	1.2 µM	
CCCC[C@@H](N[C@@H](Cc1ccccc1)C(=O)N1CCOCC1)C(=O)N[C@@H](CC1CCCCC1)[C@@H](O)[C@@H](O)CC(C)C	0.75 µM		
CC(C)C[C@H](O)[C@H](O)[C@H](CC1CCCCC1)NC(=O)[C@H](C)O[C@@H](Cc1ccccc1)C(=O)N1CCOCC1	0.045 µM	4.3 µM	
CCCC[C@H](O[C@@H](Cc1ccccc1)C(=O)N1CCCCC1)C(=O)N[C@@H](CC1CCCCC1)[C@@H](O)[C@@H](O)CC(C)C	0.024 µM		
CC(C)C[C@H](O)[C@H](O)[C@H](CC1CCCCC1)NC(=O)[C@H](C)O[C@@H](Cc1ccccc1)C(=O)N1CCCCC1	0.025 µM	8.1 µM	
CCCC[C@H](N[C@@H](Cc1ccccc1)C(=O)N1CCC(OCOC)CC1)C(=O)N[C@@H](CC1CCCCC1)[C@@H](O)[C@@H](O)CC(C)C	0.0011 µM	0.017 µM	IC50 [4]: 0.0039 µM; IC50 [5]: 0.0028 µM
CC(C)C[C@H](N[C@@H](Cc1ccccc1)C(=O)OC(C)(C)C)C(=O)N[C@@H](CC1CCCCC1)[C@@H](O)[C@@H](O)CC(C)C	0.34 µM		
CCCC[C@H](O[C@@H](Cc1ccccc1)C(=O)N1CCC(CCOC)CC1)C(=O)N[C@@H](CC1CCCCC1)[C@@H](O)[C@@H](O)CC(C)C	0.018 µM	1.3 µM	
CCCC[C@H](O[C@@H](Cc1ccccc1)C(=O)N1CCC(OCCC)CC1)C(=O)N[C@@H](CC1CCCCC1)[C@@H](O)[C@@H](O)CC(C)C	0.29 µM		

Compound	IC50 [2]	IC50 [3]	other results
COCOC1CCN(C(=O)[C@H](Cc2ccccc2)O[C@@H](C)C(=O)N[C@@H](CC2CCCCC2)[C@@H](O)[C@@H](O)CC(C)C)CC1		0.34 µM	IC50 [4]: 0.027 µM; IC50 [5]: 0.007 µM
CCCC[C@H](O[C@@H](Cc1ccccc1)C(=O)N1CCC(OCOC)CC1)C(=O)N[C@@H](CC1CCCCC1)[C@@H](O)[C@@H](O)CC(C)C	0.001 µM	0.013 µM	IC50 [4]: 0.003 µM; IC50 [5]: 0.0032 µM
CCCC[C@H](O[C@@H](Cc1ccccc1)C(=O)N1CCC(OC)CC1)C(=O)N[C@@H](CC1CCCCC1)[C@@H](O)[C@@H](O)CC(C)C	0.044 µM		
CCCC[C@H](O[C@@H](Cc1ccccc1)C(=O)N1CCC(OCS(C)(=O)=O)CC1)C(=O)N[C@@H](CC1CCCCC1)[C@@H](O)[C@@H](O)CC(C)C	0.78 µM		
CCCC[C@H](O[C@@H](Cc1ccccc1)C(=O)N1CCC(OC[S+](C)[O-])CC1)C(=O)N[C@@H](CC1CCCCC1)[C@@H](O)[C@@H](O)CC(C)C (some centres undefined)	0.77 µM		
CC(C)C[C@H](O)[C@H](O)[C@H](CC1CCCCC1)NC(=O)[C@H](C)O[C@@H](Cc1ccccc1)C(=O)N1CCCC1		3.7 µM	
CC[C@H](O[C@@H](Cc1ccccc1)C(=O)N1CCC(OCOC)CC1)C(=O)N[C@@H](CC1CCCCC1)[C@@H](O)[C@@H](O)CC(C)C	0.0009 µM	0.12 µM	IC50 [4]: 0.0079 µM; IC50 [5]: 0.0054 µM
CCN(CC)C(=O)[C@H](Cc1ccccc1)O[C@@H](C)C(=O)N[C@@H](CC1CCCCC1)[C@@H](O)[C@@H](O)CC(C)C	> 1 µM		
C=CCOC1CCN(C(=O)[C@H](Cc2ccccc2)O[C@@H](CCCC)C(=O)N[C@@H](CC2CCCCC2)[C@@H](O)[C@@H](O)CC(C)C)CC1	0.16 µM		
CC(C)C[C@H](O)[C@H](O)[C@H](CC1CCCCC1)NC(=O)[C@H](C)O[C@@H](Cc1ccccc1)C(=O)N1CCC1		1 µM	
CC(C)C[C@H](O)[C@H](O)[C@H](CC1CCCCC1)NC(=O)C(C)N[C@H](Cc1ccccc1)C(=O)N1CCOCC1 (single isomer, unassigned)	1 µM		
CCOC(=O)C(CCc1ccccc1)N[C@@H](C)C(=O)N[C@@H](CC1CCCCC1)[C@@H](O)[C@@H](O)CC(C)C (single isomer, unassigned; less polar)	0.13 µM		
CC(C)C[C@H](O)[C@H](O)[C@H](CC1CCCCC1)NC(=O)C(C)N[C@H](Cc1ccccc1)C(=O)N1CCOCC1 (single isomer, unassigned; less polar)	1.6 µM		
CC(C)C[C@H](O)[C@H](O)[C@H](CC1CCCCC1)NC(=O)C(C)N[C@@H](Cc1ccccc1)C(=O)N1CCOCC1 (single isomer, unassigned; less polar)	0.085 µM		
CCOC(=O)C(CCc1ccccc1)N[C@@H](C)C(=O)N[C@@H](CC1CCCCC1)[C@@H](O)[C@@H](O)CC(C)C (single isomer, unassigned; more polar)	0.15 µM		
CCOC(=O)C(CCc1ccccc1)N[C@@H](CC(C)C)C(=O)N[C@@H](CC1CCCCC1)[C@@H](O)[C@@H](O)CC(C)C (single isomer, unassigned; more polar)	0.16 µM		
CC(C)C[C@H](O)[C@H](O)[C@H](CC1CCCCC1)NC(=O)C(C)N[C@@H](Cc1ccccc1)C(=O)N1CCOCC1 (single isomer, unassigned; more polar)	1 µM		
CCOC(=O)C(CCc1ccccc1)N[C@@H](CC(C)C)C(=O)N[C@@H](CC1CCCCC1)[C@@H](O)[C@@H](O)CC(C)C (stereo in doubt)	0.24 µM		
CC(C)CC(N[C@@H](CCc1ccccc1)C(=O)OC(C)(C)C)C(=O)N[C@@H](CC1CCCCC1)[C@@H](O)[C@@H](O)CC(C)C (stereo in doubt; form 1)	4 µM		
CC(C)CC(N[C@@H](CCc1ccccc1)C(=O)OC(C)(C)C)C(=O)N[C@@H](CC1CCCCC1)[C@@H](O)[C@@H](O)CC(C)C (stereo in doubt; form 2)	1 µM		
